Results pooled from the literature.
Compare with care: the assays were run in different laboratories.
Target: Activated CDC42 kinase 1 (TNK2, Homo sapiens, UniProt Q07912)

CN(C)CC#Cc1ccc(OCCCc2sc(N3CCc4cccc(C(=O)Nc5nc6ccccc6s5)c4C3)nc2C(=O)O)c(F)c1
remaining binding (cell-free assay, competition with immobilised ligand; 1 µM): 100%

Nc1ncnc2occ(-c3ccc(NC(=O)Nc4cc(C(F)(F)F)ccc4F)cc3)c12
remaining signal (cell-free assay, inhibitor; 20 µM): 13%

CCN(CC)c1ccc(C2=NNC(=O)CC2C)cc1[N+](=O)[O-] (stereo not drawn)
remaining activity (enzyme activity, inhibitor; 10 µM): 94%

CCCCNc1ncc2c(-c3ccc(F)cc3)nn(C[C@H]3CC[C@H](N)CC3)c2n1
inhibition (target engagement in cells, inhibitor, chemoproteomics; 20 mM): 71.4%

N#CCCc1ccc2c(c1)-c1[nH]c3ccc([N+](=O)[O-])cc3c1CC(=O)N2
remaining signal (cell-free assay; 0.5 µM): 75.4%

O=S1(=O)N=C(NCc2ccc(OC(F)(F)F)cc2)Nc2cc(Cl)ccc21
inhibition (binding, competition with immobilised ligand; 10 µM): > 90%

Cc1sc(C(=O)NC2COC2)cc1-n1cc(NC(=O)Nc2c(F)cccc2Cl)cn1
remaining activity (enzyme activity, inhibitor; 10 µM): 106%

Cc1ccc(C(=O)Nc2ccc(CN3CCN(C)CC3)c(C(F)(F)F)c2)cc1C#Cc1cnc2cccnn12
remaining activity (enzyme activity, inhibitor; 23.5 nM): 100%

CNC(=O)c1ccccc1Nc1cc(Nc2ccc(N3CCOCC3)cc2OC)ncc1C(F)(F)F
inhibition (enzyme activity, inhibitor; 1 µM): > 50%

O=C(O)c1cc(-c2ccc(C3CCNCC3)cc2)c2ccc(-c3ccc(C(F)(F)F)cc3)cc2c1
remaining binding (cell-free assay, competition with immobilised ligand; 1 µM): 100%

CS(=O)(=O)CCNCc1ccc(-c2ccc3ncnc(Nc4ccc(OCc5cccc(F)c5)c(Cl)c4)c3c2)o1
remaining signal (cell-free assay; 0.5 µM): 97.5%

CC(C)(O)[C@H]1CC[C@H](Nc2ccc3ncc(-c4cccc(C(F)(F)F)c4)n3n2)CC1
remaining activity (enzyme activity, inhibitor; 1 µM): 5.31%

CC(=O)N1CCC(c2ccc(C(=O)NC(=N)N)cc2C(F)(F)F)CC1
remaining binding (cell-free assay, competition with immobilised ligand; 1 µM): 100%

CC(C)(C)c1nc(-c2cccc(NS(=O)(=O)c3c(F)cccc3F)c2F)c(-c2ccnc(N)n2)s1
remaining activity (enzyme activity, inhibitor, radiometric; 1 µM): 29%

N#CC1(c2ccccn2)CCN(Cc2cc(C(=O)N3CCCC3)c(=O)n3ccccc23)CC1
remaining binding (cell-free assay, competition with immobilised ligand; 1 µM): 85%

O=C(Nc1cnn(-c2csc(C(=O)NC3COC3)c2)c1)Nc1ccccc1Cl
remaining activity (enzyme activity, inhibitor; 5 µM): 85.6%

O=C(N1CCS(=O)(=O)CC1)N1C[C@H](c2ccc(OC(F)(F)F)cc2)C[C@H](c2nc(C3CC3)no2)C1
remaining binding (cell-free assay, competition with immobilised ligand; 1 µM): 97%

COc1cccc2c(NCc3ccccc3)nc(-n3c(N)nc4ccccc43)nc12
inhibition (target engagement in cells, inhibitor, chemoproteomics; 20 mM): 18.9%
